These results are taken from ChEMBL document CHEMBL3865839, “Short Route to the Total Synthesis of Natural Muricadienin and Investigation of Its Cytotoxic Properties” (J Nat Prod, 2016).

Assay [1] has as its system HEK293. The experiment in a line: Induction of apoptosis in HEK293 cells assessed as early apoptotic cells at 0.1 uM after 24 hrs by Annexin V/propidium iodide-dual staining based FACS analysis (reference value: 2.04%). Format: functional, Homo sapiens. In general terms: Flow cytometry measures light scatter and fluorescence of single cells or particles in a stream.
The test system of assay [2] is HEK293. The assay can be described thus: Induction of apoptosis in HEK293 cells assessed as late apoptotic cells at 0.1 uM after 24 hrs by Annexin V/propidium iodide-dual staining based FACS analysis (reference value: 4.30%). It counts as functional, Homo sapiens.
The subject of assay [3] is HEK293. The experiment in a line: Induction of apoptosis in HEK293 cells after 24 hrs by Annexin V/propidium iodide-dual staining based FACS analysis. It counts as functional, cell-based. The following applies: Homo sapiens.
Assay [4] deals with T1, DNA topoisomerase 1 (Homo sapiens) (UniProt P11387).
T1 sequence (whole entry): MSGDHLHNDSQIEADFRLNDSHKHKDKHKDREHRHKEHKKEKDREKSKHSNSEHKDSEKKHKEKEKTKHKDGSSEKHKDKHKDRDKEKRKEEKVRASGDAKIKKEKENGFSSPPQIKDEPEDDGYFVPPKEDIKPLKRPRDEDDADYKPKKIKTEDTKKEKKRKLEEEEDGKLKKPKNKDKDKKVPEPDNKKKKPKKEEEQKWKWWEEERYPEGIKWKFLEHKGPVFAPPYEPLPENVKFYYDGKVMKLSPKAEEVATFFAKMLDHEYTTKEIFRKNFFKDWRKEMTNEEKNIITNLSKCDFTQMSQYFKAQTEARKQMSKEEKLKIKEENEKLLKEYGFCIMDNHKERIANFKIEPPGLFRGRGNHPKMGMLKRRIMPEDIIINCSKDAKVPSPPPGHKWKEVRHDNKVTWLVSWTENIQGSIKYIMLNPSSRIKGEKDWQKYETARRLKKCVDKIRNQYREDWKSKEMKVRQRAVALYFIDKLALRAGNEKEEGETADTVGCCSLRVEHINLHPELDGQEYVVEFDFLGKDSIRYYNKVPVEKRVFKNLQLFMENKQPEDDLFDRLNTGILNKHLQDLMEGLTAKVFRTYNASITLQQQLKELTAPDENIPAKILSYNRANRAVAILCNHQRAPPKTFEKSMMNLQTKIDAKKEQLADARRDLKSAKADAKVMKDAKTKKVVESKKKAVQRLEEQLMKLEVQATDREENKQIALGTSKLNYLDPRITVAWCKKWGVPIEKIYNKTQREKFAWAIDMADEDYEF
The assay can be described thus: Inhibition of human Top1 using pHOT as substrate assessed as suppression of relaxation of DNA supercoil at >50 uM after 30 mins by ethidium bromide-based agarose gel electrophoresis.

In assay [5] the target is DNA topoisomerase 2-alpha (Homo sapiens) (UniProt P11388). The experiment in a line: Inhibition of human Top2alpha using pHOT as substrate assessed as suppression of relaxation of DNA supercoil at >1 uM after 30 mins administered prior to enzyme addition by ethidium bromide-based agarose gel electrophoresis.
Assay [6] concerns HEK293. The assay can be described thus: Induction of apoptosis in HEK293 cells assessed as viable cells at 0.19 uM after 24 hrs by Annexin V/propidium iodide-dual staining based FACS analysis (reference value: 90.31%). As to conditions: Homo sapiens, HEK293, 24 h; read-out: Activity. It counts as functional.
Assay [7] concerns HEK293. The assay can be described thus: Induction of apoptosis in HEK293 cells assessed as necrotic cells at 0.19 uM after 24 hrs by Annexin V/propidium iodide-dual staining based FACS analysis (reference value: 3.35%). Format: functional, Homo sapiens.
In assay [8] the test system is HEK293. The assay can be described thus: Induction of apoptosis in HEK293 cells assessed as early apoptotic cells at 0.48 uM after 24 hrs by Annexin V/propidium iodide-dual staining based FACS analysis (reference value: 2.04%). It counts as functional, Homo sapiens.
Assay [9] deals with HEK293. The experiment in a line: Induction of apoptosis in HEK293 cells assessed as late apoptotic cells at 0.48 uM after 24 hrs by Annexin V/propidium iodide-dual staining based FACS analysis (reference value: 4.30%). It counts as functional, Homo sapiens.
The subject of assay [10] is HEK293. The experiment in a line: Induction of apoptosis in HEK293 cells assessed as viable cells at 0.1 uM after 24 hrs by Annexin V/propidium iodide-dual staining based FACS analysis (reference value: 90.31%). It counts as functional. As to conditions: Homo sapiens, HEK293, 24 h; read-out: Activity.
In assay [11] the test system is HEK293. The experiment in a line: Induction of apoptosis in HEK293 cells assessed as late apoptotic cells at 0.19 uM after 24 hrs by Annexin V/propidium iodide-dual staining based FACS analysis (reference value: 4.30%). It counts as functional, Homo sapiens.
In assay [12] the test system is HEK293. The experiment in a line: Induction of apoptosis in HEK293 cells assessed as viable cells at 0.48 uM after 24 hrs by Annexin V/propidium iodide-dual staining based FACS analysis (reference value: 90.31%). It counts as functional. As to conditions: Homo sapiens, HEK293, 24 h; read-out: Activity.
Assay [13] is described as follows: Cytotoxicity against HEK293 cells assessed as reduction in cell viability after 24 hrs by MTT assay. As to conditions: Homo sapiens, HEK293, 24 h. Format: functional, cell-based. In a few lines: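 HEK293 (HPA Culture Collections) monolayers in DMEM with 10% FBS and 1% penicillin–streptomycin, 37 °C, humidified 5% CO2. Compound dissolved in DMSO, then diluted in culture medium. Antiproliferative read-out by MTT tetrazolium reduction to formazan. Etoposide run as positive control. IC50 determined.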

In assay [14] the test system is HEK293. The experiment in a line: Induction of apoptosis in HEK293 cells assessed as necrotic cells at 0.1 uM after 24 hrs by Annexin V/propidium iodide-dual staining based FACS analysis (reference value: 3.35%). It counts as functional, Homo sapiens.
Assay [15] relates to HEK293. The experiment in a line: Induction of apoptosis in HEK293 cells assessed as early apoptotic cells at 0.19 uM after 24 hrs by Annexin V/propidium iodide-dual staining based FACS analysis (reference value: 2.04%). Format: functional, Homo sapiens.
The subject of assay [16] is HEK293. The assay can be described thus: Induction of apoptosis in HEK293 cells assessed as necrotic cells at 0.48 uM after 24 hrs by Annexin V/propidium iodide-dual staining based FACS analysis (reference value: 3.35%). Format: functional, Homo sapiens.

The source made the active and inactive calls. The rule behind the calls is not given here.

Chain of DNA topoisomerase 2-alpha (Homo sapiens) (P11388 whole entry): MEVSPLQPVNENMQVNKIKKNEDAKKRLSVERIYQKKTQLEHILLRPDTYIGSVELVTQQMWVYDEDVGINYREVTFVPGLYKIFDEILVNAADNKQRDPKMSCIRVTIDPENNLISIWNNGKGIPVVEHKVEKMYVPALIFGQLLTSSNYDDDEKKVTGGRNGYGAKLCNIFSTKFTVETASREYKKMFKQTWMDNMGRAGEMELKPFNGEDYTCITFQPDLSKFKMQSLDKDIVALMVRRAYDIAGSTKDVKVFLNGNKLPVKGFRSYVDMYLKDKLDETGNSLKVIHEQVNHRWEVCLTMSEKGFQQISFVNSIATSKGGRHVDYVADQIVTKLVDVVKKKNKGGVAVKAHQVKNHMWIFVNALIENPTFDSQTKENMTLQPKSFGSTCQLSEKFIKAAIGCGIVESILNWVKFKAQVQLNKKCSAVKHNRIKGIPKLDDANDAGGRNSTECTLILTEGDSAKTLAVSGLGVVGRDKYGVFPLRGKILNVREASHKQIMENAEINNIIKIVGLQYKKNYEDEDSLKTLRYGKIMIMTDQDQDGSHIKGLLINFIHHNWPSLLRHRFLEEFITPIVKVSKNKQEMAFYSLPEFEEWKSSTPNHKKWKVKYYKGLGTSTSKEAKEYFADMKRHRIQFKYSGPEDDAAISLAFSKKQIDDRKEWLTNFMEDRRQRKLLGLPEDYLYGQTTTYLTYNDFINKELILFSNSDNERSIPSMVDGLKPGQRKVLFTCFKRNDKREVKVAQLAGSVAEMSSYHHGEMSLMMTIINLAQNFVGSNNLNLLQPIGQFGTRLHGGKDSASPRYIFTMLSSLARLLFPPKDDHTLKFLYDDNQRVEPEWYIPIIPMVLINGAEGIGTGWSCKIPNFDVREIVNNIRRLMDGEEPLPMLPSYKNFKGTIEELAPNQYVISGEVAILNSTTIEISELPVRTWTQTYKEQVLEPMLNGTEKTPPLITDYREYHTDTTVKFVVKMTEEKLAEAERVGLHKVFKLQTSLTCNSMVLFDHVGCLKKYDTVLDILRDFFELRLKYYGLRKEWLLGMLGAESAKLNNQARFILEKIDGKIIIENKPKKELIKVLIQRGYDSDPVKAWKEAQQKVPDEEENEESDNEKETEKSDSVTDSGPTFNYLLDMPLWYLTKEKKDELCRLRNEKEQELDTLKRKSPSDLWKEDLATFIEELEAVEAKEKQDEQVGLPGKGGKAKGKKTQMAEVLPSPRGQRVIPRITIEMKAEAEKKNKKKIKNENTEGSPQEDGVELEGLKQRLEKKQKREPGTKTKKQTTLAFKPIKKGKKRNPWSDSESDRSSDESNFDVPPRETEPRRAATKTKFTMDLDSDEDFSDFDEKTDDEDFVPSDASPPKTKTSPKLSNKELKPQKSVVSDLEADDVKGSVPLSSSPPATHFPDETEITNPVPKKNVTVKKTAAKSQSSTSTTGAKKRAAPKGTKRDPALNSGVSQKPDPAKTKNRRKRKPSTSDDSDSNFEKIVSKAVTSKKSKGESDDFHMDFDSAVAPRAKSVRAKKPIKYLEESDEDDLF

On to `CCCCCCCCCCCC/C=C\CC/C=C\CCCCCCCCCCCCC1=C[C@H](C)OC1=O`, for which the Activity in the assay with HEK293 [1] was 5.31%; in the assay with HEK293 [2], 8.09%; in the assay with HEK293 [3] it was “Dose-dependent effect”; with HEK293 [7], 6.7%; in the assay on HEK293 [8], 16.14%; in the assay on HEK293 [9], 27.32%. Moreover, the Activity was 15.3% in the assay with HEK293 [11], 4.3% with HEK293 [14], 10.49% in the assay with HEK293 [15] and 7.91% in the assay on HEK293 [16]. For the same compound, the inhibition result in assay [4] and in [5] was “Active” throughout. Moreover, the viability at 0.19 µM in the assay with HEK293 [6] was determined as 67.5%. Also, the viability at 0.1 µM in the assay with HEK293 [10] worked out at 82.3%. In addition, the viability at 0.48 µM with HEK293 [12] was 48.6%. Also, the IC50 (usually the point on the concentration scale where inhibition reaches its midpoint) in assay [13] came to 0.39 µM.
For the compound `COc1cc([C@@H]2c3cc4c(cc3[C@@H](O[C@@H]3O[C@@H]5CO[C@@H](C)O[C@H]5[C@H](O)[C@H]3O)[C@H]3COC(=O)[C@H]23)OCO4)cc(OC)c1O` [ETOPOSIDE], the concentration for half-maximal inhibition (IC50) in [13] worked out at 0.6 µM.
